The source made the active and inactive calls. No cut-off for these calls is given here.
Experiments:
[1] = biological target: T1, P2Y purinoceptor 6 (Homo sapiens, UniProt Q15077); assay: Agonist activity at human recombinant P2Y6 receptor expressed in human 1321N1 cells assessed as increase in intracellular calcium level at >100 uM by fluo-4 dye-based spectrofluorometric analysis; type: functional, cell-based
Summary of the method: (§1)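 1321N1 cells stably expressing recombinant hP2Y6-R were trypsin/EDTA-detached, loaded with 1 µM Fluo-4/AM in HBSS (Ca2+/Mg2+) for 25 min at 37 °C, then held 25 min at 37 °C for de-esterification. Stirred cuvette suspension read at ex 488/em 520 nm after compound addition, with UDP as control. Fmax/Fmin set with 0.1% Triton X-100 then 50 mM EDTA; [Ca2+] = Kd(F−Fmin)/(Fmax−F).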

[2] = biological target: T1, P2Y purinoceptor 6; assay: Antagonist activity at human recombinant P2Y6 receptor expressed in human 1321N1 cells assessed as inhibition of UDP-induced increase in intracellular calcium level at 30 uM incubated for 2 mins prior to UDP induction by fluo-4 dye-based spectrofluorometric analysis; type: functional, cell-based
Summary of the method: (§2)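 hP2Y6-R-expressing 1321N1 cells, Fluo-4/AM-loaded (1 µM, 25 min, 37 °C, then 25 min de-esterification) in HBSS with Ca2+/Mg2+, stirred in a cuvette with fluorescence at 488/520 nm. Analogue given 2 min before 1 µM UDP stimulation. Calcium calculated from Triton X-100/EDTA calibration. Two experiments in duplicate, mean ± SEM; one-way ANOVA against vehicle control.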

[3] = biological target: T1, P2Y purinoceptor 6; assay: Agonist activity at human recombinant P2Y6 receptor expressed in human 1321N1 cells assessed as increase in intracellular calcium level by fluo-4 dye-based spectrofluorometric analysis; type: functional, cell-based; summary of the method: as §1
[4] = biological target: T1, P2Y purinoceptor 6; assay: Antagonist activity at human recombinant P2Y6 receptor expressed in human 1321N1 cells assessed as inhibition of UDP-induced increase in intracellular calcium level at 100 uM incubated for 2 mins prior to UDP induction by fluo-4 dye-based spectrofluorometric analysis; type: functional, cell-based; summary of the method: as §2
[5] = biological target: T2, NPP1 (ectonucleotide pyrophosphatase/phosphodiesterase family member 1) (Homo sapiens, UniProt P22413); assay: Drug metabolism assessed as human NPP1-mediated compound hydrolysis at 100 uM after 2 hrs by HPLC analysis relative to UDP-treated control; type: ADME; details: human NPP1 enzyme, read-out: Drug metabolism
T2 sequence (P22413 whole entry): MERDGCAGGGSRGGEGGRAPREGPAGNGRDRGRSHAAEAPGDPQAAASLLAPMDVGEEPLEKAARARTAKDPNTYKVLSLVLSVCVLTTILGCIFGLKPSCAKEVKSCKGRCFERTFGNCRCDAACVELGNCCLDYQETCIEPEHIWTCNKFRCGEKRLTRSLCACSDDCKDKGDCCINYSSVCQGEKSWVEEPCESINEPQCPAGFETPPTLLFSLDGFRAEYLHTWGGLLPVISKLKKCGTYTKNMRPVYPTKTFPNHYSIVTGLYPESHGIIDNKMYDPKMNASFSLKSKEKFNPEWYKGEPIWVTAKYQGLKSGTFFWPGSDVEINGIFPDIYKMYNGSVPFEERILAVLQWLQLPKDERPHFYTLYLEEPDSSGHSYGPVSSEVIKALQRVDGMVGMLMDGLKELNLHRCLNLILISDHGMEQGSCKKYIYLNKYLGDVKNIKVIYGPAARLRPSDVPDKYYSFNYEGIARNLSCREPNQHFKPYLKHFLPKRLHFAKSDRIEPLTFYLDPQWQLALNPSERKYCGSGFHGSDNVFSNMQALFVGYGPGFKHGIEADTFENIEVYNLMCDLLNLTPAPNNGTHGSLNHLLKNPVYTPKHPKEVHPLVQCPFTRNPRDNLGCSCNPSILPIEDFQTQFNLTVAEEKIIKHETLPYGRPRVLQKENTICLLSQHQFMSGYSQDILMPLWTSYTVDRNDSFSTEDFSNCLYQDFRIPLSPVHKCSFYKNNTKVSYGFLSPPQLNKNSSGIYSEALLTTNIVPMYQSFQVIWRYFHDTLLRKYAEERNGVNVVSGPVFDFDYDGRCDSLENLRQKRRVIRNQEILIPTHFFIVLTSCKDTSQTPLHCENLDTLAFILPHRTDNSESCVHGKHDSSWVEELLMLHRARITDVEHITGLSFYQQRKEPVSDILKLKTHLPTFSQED
Summary of the method: (§3)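 Compound at 100 µM incubated at 37 °C with hNPP1 for 2 h or hNPP3 for 3 h, in buffer of 1 mM CaCl2, 200 mM NaCl, 10 mM KCl and 100 mM Tris, pH 8.5. Quenched with perchloric acid, neutralized to pH 7 with KOH, then C18 HPLC with isocratic TEAA (pH 7)/CH3CN. Degradation taken from the nucleoside monophosphate peak area minus control, relative to 100% UDP hydrolysis.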

[6] = biological target: T3, NPP3 (ectonucleotide pyrophosphatase/phosphodiesterase family member 3) (Homo sapiens, UniProt O14638); assay: Drug metabolism assessed as human NPP3-mediated compound hydrolysis at 100 uM after 3 hrs by HPLC analysis relative to UDP-treated control; type: ADME; details: human NPP3 enzyme, read-out: Drug metabolism; summary of the method: as §3
T3 sequence (O14638 whole entry): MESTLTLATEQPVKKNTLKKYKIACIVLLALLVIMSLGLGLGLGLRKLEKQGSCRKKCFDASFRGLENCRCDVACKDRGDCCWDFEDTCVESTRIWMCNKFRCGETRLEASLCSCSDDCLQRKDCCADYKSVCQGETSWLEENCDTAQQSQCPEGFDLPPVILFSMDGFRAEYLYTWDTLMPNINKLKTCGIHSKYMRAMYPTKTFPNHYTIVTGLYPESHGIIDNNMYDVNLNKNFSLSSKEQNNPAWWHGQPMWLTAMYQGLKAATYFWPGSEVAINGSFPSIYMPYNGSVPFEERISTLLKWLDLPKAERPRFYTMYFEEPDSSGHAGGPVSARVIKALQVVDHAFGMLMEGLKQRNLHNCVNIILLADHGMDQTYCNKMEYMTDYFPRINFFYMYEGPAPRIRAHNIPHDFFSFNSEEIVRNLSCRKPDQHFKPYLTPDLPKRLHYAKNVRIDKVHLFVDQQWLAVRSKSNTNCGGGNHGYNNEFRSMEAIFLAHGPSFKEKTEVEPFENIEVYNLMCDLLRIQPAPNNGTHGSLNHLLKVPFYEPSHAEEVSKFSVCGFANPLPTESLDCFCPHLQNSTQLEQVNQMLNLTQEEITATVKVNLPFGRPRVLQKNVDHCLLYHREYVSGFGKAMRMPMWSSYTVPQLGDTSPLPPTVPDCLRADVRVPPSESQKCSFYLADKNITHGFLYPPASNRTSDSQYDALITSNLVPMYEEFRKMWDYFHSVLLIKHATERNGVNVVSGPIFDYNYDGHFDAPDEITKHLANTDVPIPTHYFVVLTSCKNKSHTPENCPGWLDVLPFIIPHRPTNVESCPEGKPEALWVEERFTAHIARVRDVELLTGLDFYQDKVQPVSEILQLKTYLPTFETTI

[7] = biological target: T4, Ectonucleotide pyrophosphatase/phosphodiesterase family member 1 (Homo sapiens) (UniProt P22413); assay: Inhibition of human NPP1-mediated UDP hydrolysis at 100 uM after 2 hrs relative to UDP-treated control
T4 sequence (whole entry): T2 sequence (P22413 whole entry)
Summary of the method: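 21.44 µg hNPP1 extract pre-incubated 3 min at 37 °C in 1 mM CaCl2, 140 mM NaCl, 5 mM KCl and 50 mM Tris, pH 8.5. Reaction started with compound and UDP, each 100 µM final. Stopped after 2 h with ice-cold perchloric acid, neutralized with KOH, then HPLC. Compared with UDP-only reference samples. Mean ± S.D. of three experiments.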

[8] = biological target: T1, P2Y purinoceptor 6; assay: Agonist activity at human recombinant P2Y6 receptor expressed in human 1321N1 cells assessed as induction of calcium release at 100 uM by fluo-4 dye-based spectrofluorometric analysis; type: functional, cell-based
Summary of the method: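 1321N1 astrocytoma cells stably expressing recombinant hP2Y6-R, trypsin/EDTA-detached, loaded with 1 µM Fluo-4/AM in HBSS (Ca2+/Mg2+) for 25 min at 37 °C, then de-esterified 25 min. Stirred suspension in a quartz cuvette, excitation 488 nm and emission 520 nm. Compound added, with UDP as control. Fmax from 0.1% Triton X-100 and Fmin from 50 mM EDTA; [Ca2+]i = Kd(F−Fmin)/(Fmax−F). Two experiments in duplicate.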

[9] = biological target: T5, Ectonucleotide pyrophosphatase/phosphodiesterase family member 3 (Homo sapiens) (UniProt O14638); assay: Inhibition of human NPP3-mediated UDP hydrolysis at 100 uM after 3 hrs relative to UDP-treated control
T5 sequence (whole entry): T3 sequence (O14638 whole entry)

T1 sequence (Q15077 whole entry): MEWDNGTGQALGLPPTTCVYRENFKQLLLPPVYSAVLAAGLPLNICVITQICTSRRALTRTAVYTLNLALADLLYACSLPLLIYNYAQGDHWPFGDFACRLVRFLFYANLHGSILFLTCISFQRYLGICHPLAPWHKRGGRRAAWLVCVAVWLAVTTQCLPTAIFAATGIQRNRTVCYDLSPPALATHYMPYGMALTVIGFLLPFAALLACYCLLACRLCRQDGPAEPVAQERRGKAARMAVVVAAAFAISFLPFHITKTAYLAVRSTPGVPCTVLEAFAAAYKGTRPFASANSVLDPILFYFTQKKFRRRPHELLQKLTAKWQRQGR

| SMILES | Activity [1] | inhibition [2] | Activity [3] | inhibition [4] | other results |
| --- | --- | --- | --- | --- | --- |
| O=c1[nH]c(=O)n([C@H]2C[C@H](O)[C@@H](COP(=O)(O)C(F)(F)P(=O)(O)O)O2)cc1F | inactive | inactive | – | – | – |
| O=c1[nH]c(=O)n([C@@H]2O[C@H](COP(=O)(O)CP(=O)(O)O)[C@@H](O)[C@H]2O)cc1F | – | – | Active | – | – |
| O=c1ccn([C@@H]2O[C@H](COP(=O)(O)CS(=O)(=O)O)[C@@H](O)[C@H]2O)c(=O)[nH]1 | – | – | – | inactive | metabolised at 2 h, 100 µM [5]: 9.5%; metabolised at 3 h, 100 µM [6]: 13.5%; inhibition [7]: 26.7%; Activity [8]: inactive; inhibition [9]: 12.2% |
| O=c1[nH]c(=O)n([C@H]2C[C@H](OP(=O)(O)O)[C@@H](COP(=O)(O)O)O2)cc1F | Active | inactive | – | – | – |
| O=c1[nH]c(=O)n([C@@H]2O[C@H](COP(=O)(O)CP(=O)(O)O)[C@@H](O)[C@H]2O)cc1-c1ccccc1 | – | – | inactive | inactive | – |
| CC(C)c1cn([C@@H]2O[C@H](COP(=O)(O)CP(=O)(O)O)[C@@H](O)[C@H]2O)c(=O)[nH]c1=O | – | – | inactive | 24% | – |
| O=c1[nH]c(=O)n([C@H]2C[C@H](O)[C@@H](COP(=O)(O)CP(=O)(O)O)O2)cc1F | Active | inactive | – | – | – |
| O=c1[nH]c(=O)n([C@@H]2O[C@H](COP(=O)(O)OS(=O)(=O)O)[C@@H](O)[C@H]2O)cc1F | – | – | – | – | metabolised at 2 h, 100 µM [5]: 18.9%; metabolised at 3 h, 100 µM [6]: 44.4% |
| Cn1c(=O)ccn([C@@H]2O[C@H](COP(=O)(O)CP(=O)(O)O)[C@@H](O)[C@H]2O)c1=O | – | – | inactive | inactive | – |

— ChEMBL document CHEMBL3603830, “Synthesis and structure-activity relationship of uracil nucleotide derivatives towards the identification of human P2Y6 receptor antagonists” (Bioorg Med Chem, 2015)
